Results published in ChEMBL document CHEMBL3045704, “Biflavonoids isolated from Selaginella lepidophylla inhibit photosynthesis in spinach chloroplasts” (J Agric Food Chem, 2008).
Calls of active or inactive are those of the source. The rule behind the calls is not given here.

What was measured:
[1] = test system: Spinacia oleracea; assay: Inhibition of thylakoid membrane bound Magnesium-transporting Mg2+ ATPase in Spinacia oleracea (spinach) leaves chloroplasts assessed as enzyme activity at 200 uM; parameters: scale not given: the % may be the effect or the level left
How it was run: (§1)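 Chloroplasts were ground in 350 mM sorbitol, 5 mM ascorbate and 20 mM MES pH 6.5, centrifuged 3000g for 60 s, washed, and resuspended in 35 mM HEPES pH 7.6. Light-triggered thylakoid-bound Mg2+-ATPase was assayed via released Pi (Sumner method), expressed as µM P/mg Chl/h and as % of control. Tested at 100–300 µM, or NH4Cl at 1–6 mM.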

[2] = test system: Spinacia oleracea; assay: Inhibition of uncoupled electron transport flow in Spinacia oleracea (spinach) leaves intact chloroplasts at 300 uM; format: functional
[3] = test system: Spinacia oleracea; assay: Inhibition of thylakoid membrane bound Magnesium-transporting Mg2+ ATPase in Spinacia oleracea (spinach) leaves chloroplasts assessed as enzyme activity at 100 uM; parameters: scale not given: the % may be the effect or the level left; how it was run: as §1
[4] = molecular target: T1, Photosystem I iron-sulfur center (Spinacia oleracea) (UniProt P10098); assay: Inhibition of photosystem I in Spinacia oleracea (spinach) leaves intact chloroplasts assessed as electron transport flow from TMQH2 to MV at 300 uM; parameters: scale not given: the % may be the effect or the level left
T1 sequence (whole entry): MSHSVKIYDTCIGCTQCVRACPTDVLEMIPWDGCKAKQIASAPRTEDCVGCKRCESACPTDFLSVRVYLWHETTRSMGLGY
How it was run: (§2)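 Electron flow from TMQH2 to MV was determined polarographically with a Clark electrode in basal electron transport medium.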

[5] = molecular target: T1, Photosystem I iron-sulfur center (Spinacia oleracea); assay: Inhibition of photosystem I in Spinacia oleracea (spinach) leaves intact chloroplasts assessed as electron transport flow from TMQH2 to MV at 100 uM; parameters: scale not given: the % may be the effect or the level left; how it was run: as §2
[6] = molecular target: Photosystem II protein D1 (Spinacia oleracea) (UniProt P69560); assay: Inhibition of photosystem II in Spinacia oleracea (spinach) leaves intact chloroplasts assessed as electron transport flow from H2O to DCPIP at 100 uM; parameters: scale not given: the % may be the effect or the level left
How it was run: (§3)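 Uncoupled PSII, water to DCPIP, was followed as DCPIP-supported O2 evolution on a Clark electrode. Medium: basal electron transport medium with 1 µM DBMIB, 100 µM DCPIP, 300 µM K3[Fe(CN)6] and 6 mM NH4Cl, without MV. I50 values were calculated.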

[7] = molecular target: T1, Photosystem I iron-sulfur center (Spinacia oleracea); assay: Inhibition of photosystem I in Spinacia oleracea (spinach) leaves intact chloroplasts assessed as electron transport flow from DCPIP to MV at 300 uM; parameters: scale not given: the % may be the effect or the level left
How it was run: (§4)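 Uncoupled PSI flow, reduced DCPIP to MV, in basal electron transport medium (3 mL). Additions: 10 µM DCMU, 100 µM DCPIP, 300 µM ascorbate and 6 mM NH4Cl. O2 uptake was monitored with a Clark electrode.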

[8] = test system: Spinacia oleracea; assay: Inhibition of ATP synthesis in Spinacia oleracea (spinach) leaves intact chloroplasts; format: functional; conditions: read-out: I50
[9] = molecular target: T1, Photosystem I iron-sulfur center (Spinacia oleracea); assay: Inhibition of photosystem I in Spinacia oleracea (spinach) leaves intact chloroplasts assessed as electron transport flow from DCPIP to MV at 100 uM; parameters: scale not given: the % may be the effect or the level left; how it was run: as §4
[10] = molecular target: T1, Photosystem I iron-sulfur center (Spinacia oleracea); assay: Inhibition of photosystem I in Spinacia oleracea (spinach) leaves intact chloroplasts assessed as electron transport flow from TMQH2 to MV at 200 uM; parameters: scale not given: the % may be the effect or the level left; how it was run: as §2
[11] = molecular target: Photosystem II protein D1 (Spinacia oleracea) (UniProt P69560); assay: Inhibition of photosystem II in Spinacia oleracea (spinach) leaves intact chloroplasts assessed as electron transport flow from H2O to DCPIP at 300 uM; parameters: scale not given: the % may be the effect or the level left; how it was run: as §3
[12] = molecular target: T1, Photosystem I iron-sulfur center (Spinacia oleracea); assay: Inhibition of photosystem I in Spinacia oleracea (spinach) leaves intact chloroplasts assessed as electron transport flow from DCPIP to MV at 200 uM; parameters: scale not given: the % may be the effect or the level left; how it was run: as §4
[13] = test system: Spinacia oleracea; assay: Inhibition of thylakoid membrane bound Magnesium-transporting Mg2+ ATPase in Spinacia oleracea (spinach) leaves chloroplasts assessed as enzyme activity at 300 uM; parameters: scale not given: the % may be the effect or the level left; how it was run: as §1
[14] = molecular target: Photosystem II protein D1 (Spinacia oleracea) (UniProt P69560); assay: Inhibition of photosystem II in Spinacia oleracea (spinach) leaves intact chloroplasts assessed as electron transport flow from H2O to DCPIP at 200 uM; parameters: scale not given: the % may be the effect or the level left; how it was run: as §3
[15] = test system: Spinacia oleracea; assay: Increase in chlorophyll a fluorescence in freshly lysed Spinacia oleracea (spinach) leaves chloroplasts at 10 uM
[16] = test system: Spinacia oleracea; assay: Inhibition of thylakoid membrane bound Magnesium-transporting Mg2+ ATPase in Spinacia oleracea (spinach) leaves chloroplasts assessed as enzyme activity at 6 mM; parameters: scale not given: the % may be the effect or the level left; how it was run: as §1
[17] = test system: Spinacia oleracea; assay: Inhibition of thylakoid membrane bound Magnesium-transporting Mg2+ ATPase in Spinacia oleracea (spinach) leaves chloroplasts assessed as enzyme activity at 1 mM; parameters: scale not given: the % may be the effect or the level left; how it was run: as §1
[18] = test system: Spinacia oleracea; assay: Inhibition of thylakoid membrane bound Magnesium-transporting Mg2+ ATPase in Spinacia oleracea (spinach) leaves chloroplasts assessed as enzyme activity at 3 mM; parameters: scale not given: the % may be the effect or the level left; how it was run: as §1
[19] = molecular target: T1, Photosystem I iron-sulfur center (Spinacia oleracea); assay: Inhibition of photosystem I in Spinacia oleracea (spinach) leaves intact chloroplasts assessed as electron transport flow from DCPIP to MV at 50 uM; parameters: scale not given: the % may be the effect or the level left; how it was run: as §4
[20] = molecular target: T1, Photosystem I iron-sulfur center (Spinacia oleracea); assay: Inhibition of photosystem I in Spinacia oleracea (spinach) leaves intact chloroplasts assessed as electron transport flow from TMQH2 to MV at 50 uM; parameters: scale not given: the % may be the effect or the level left; how it was run: as §2
[21] = molecular target: T1, Photosystem I iron-sulfur center (Spinacia oleracea); assay: Inhibition of photosystem I in Spinacia oleracea (spinach) leaves chloroplasts assessed as effect on partial reaction from PMS reduced with ascorbate to MV using KCN treated thylakoids
How it was run: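 Chloroplasts were held in basal medium with 30 mM KCN for 60 min at 4 °C in the dark to release plastocyanin. They were then diluted in sucrose/30 mM HEPES-NaOH pH 7.2/2 mM MgCl2, centrifuged 5000g for 2 min and resuspended. Flow from 100 µM PMS/300 µM ascorbate to MV was assayed in basal medium plus 1 µM DBMIB.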

[22] = molecular target: Photosystem II protein D1 (Spinacia oleracea) (UniProt P69560); assay: Inhibition of photosystem II in Spinacia oleracea (spinach) leaves intact chloroplasts assessed as electron transport flow from H2O to DCPIP at 50 uM; parameters: scale not given: the % may be the effect or the level left; how it was run: as §3
[23] = molecular target: Photosystem II protein D1 (Spinacia oleracea) (UniProt P69560); assay: Inhibition of photosystem II in Spinacia oleracea (spinach) leaves intact chloroplasts assessed as electron transport flow from DPC to DCPIP at 100 uM; parameters: scale not given: the % may be the effect or the level left
How it was run: (§5)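 Thylakoids (45 µg Chl) were pretreated with 0.8 M Tris pH 8.0 for 30 min at 4 °C, centrifuged 5000g for 2 min and resuspended in reaction medium. Electron flow from DPC to DCPIP was read spectrophotometrically at 600 nm, with DCPIP reduction quantified by its molar extinction coefficient. I50 values were calculated.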

[24] = test system: Spinacia oleracea; assay: Inhibition of basal electron transport flow in Spinacia oleracea (spinach) leaves intact chloroplasts at 88 uM; format: functional
[25] = molecular target: Photosystem II protein D1 (Spinacia oleracea) (UniProt P69560); assay: Inhibition of photosystem II in Spinacia oleracea (spinach) leaves intact chloroplasts assessed as electron transport flow from DPC to DCPIP at 200 uM; parameters: scale not given: the % may be the effect or the level left; how it was run: as §5
[26] = molecular target: Photosystem II protein D1 (Spinacia oleracea) (UniProt P69560); assay: Inhibition of photosystem II in Spinacia oleracea (spinach) leaves intact chloroplasts assessed as electron transport flow from H2O to SiMo at 200 uM; parameters: scale not given: the % may be the effect or the level left
How it was run: (§6)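 Uncoupled partial PSII reaction, water to silicomolybdate, measured by Clark electrode O2 evolution. Basal medium (sorbitol/KCl/MgCl2/KCN/30 mM tricine pH 8) was supplemented with 200 µM SiMo, 10 µM DCMU and 6 mM NH4Cl, without MV. I50 values were calculated.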

[27] = molecular target: Photosystem II protein D1 (Spinacia oleracea) (UniProt P69560); assay: Inhibition of photosystem II in Spinacia oleracea (spinach) leaves intact chloroplasts assessed as electron transport flow from H2O to SiMo at 300 uM; parameters: scale not given: the % may be the effect or the level left; how it was run: as §6
[28] = molecular target: Photosystem II protein D1 (Spinacia oleracea) (UniProt P69560); assay: Inhibition of photosystem II in Spinacia oleracea (spinach) leaves intact chloroplasts assessed as electron transport flow from DPC to DCPIP at 300 uM; parameters: scale not given: the % may be the effect or the level left; how it was run: as §5
[29] = molecular target: Photosystem II protein D1 (Spinacia oleracea) (UniProt P69560); assay: Inhibition of photosystem II in Spinacia oleracea (spinach) leaves intact chloroplasts assessed as electron transport flow from H2O to SiMo at 100 uM; parameters: scale not given: the % may be the effect or the level left; how it was run: as §6
[30] = molecular target: Photosystem II protein D1 (Spinacia oleracea) (UniProt P69560); assay: Inhibition of photosystem II in freshly lysed Spinacia oleracea (spinach) leaves chloroplasts assessed as induction of loss of reactions centers capacity to capture excitons at 300 to 900 uM
How it was run: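 JIP-test on Chl a fluorescence transients of freshly lysed spinach chloroplasts, dark-adapted 5 min at 20 µg/mL Chl. Measured at room temperature with a Handy PEA at 300, 600 and 900 µM. Parameters such as […] VJ were derived from the curves and expressed relative to control (%). Results are the average of three replicates.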

[31] = test system: Spinacia oleracea; assay: Inhibition of uncoupled electron transport flow in Spinacia oleracea (spinach) leaves intact chloroplasts; format: functional; conditions: read-out: I50

Structure (SMILES)	Activity [1]	Inhibition % [2]	Activity [3]	Activity [4]	Activity [5]	Activity [6]	Activity [7]	IC50 [8]	Activity [9]	Activity [10]	Activity [11]	Activity [12]	Activity [13]	Activity [14]	also measured
COc1cc(O)cc2c1C(=O)CC(c1ccc(O)c(-c3c(O)cc4oc(-c5ccc(O)cc5)cc(=O)c4c3O)c1)O2 (stereo not drawn)	44%	25%	63%	100%	100%	100%	100%	79 µM	100%	100%	100%	100%	20%	100%	
CN(C)C(=O)Nc1ccc(Cl)c(Cl)c1															Activity [15]: Active
Cl.N															Activity [16]: 124%; Activity [17]: 206%; Activity [18]: 240%
O=C1CC(c2ccc(O)c(-c3c(O)cc4oc(-c5ccc(O)cc5)cc(=O)c4c3O)c2)Oc2cc(O)cc(O)c21 (stereo not drawn) [2,3-DIHYDROROBUSTAFLAVONE]	47%	32%	53%	72%	98%	100%	71%	39 µM	74%	74%	100%	71%	34%	100%	Activity [19]: 96%; Activity [20]: 100%; inhibition [21]: inactive; Activity [22]: 100%
O=c1cc(-c2ccc(O)c(-c3c(O)cc4oc(-c5ccc(O)cc5)cc(=O)c4c3O)c2)oc2cc(O)cc(O)c12 [ROBUSTAFLAVONE]	76%		76%	100%	100%	57%	100%	44 µM	100%	100%	29%	100%	76%	43%	Activity [23]: 89%; inhibition [24]: 22%; Activity [25]: 35%; Activity [26]: 50%; Activity [27]: 50%; Activity [28]: 9%; Activity [29]: 100%; inhibition [30]: Active; IC50 [31]: 88 µM
